The results in this text go back to ChEMBL document CHEMBL2439987, “TRPV1 antagonist with high analgesic efficacy: 2-Thio pyridine C-region analogues of 2-(3-fluoro-4-methylsulfonylaminophenyl)propanamides” (Bioorg Med Chem, 2013).

Test [1] concerns the target T1, Transient receptor potential cation channel subfamily V member 1 (Homo sapiens, UniProt Q8NER1). Put plainly: Antagonist activity at human TRPV1 expressed in CHOK1 cells assessed as inhibition of pH-induced activity by FLIPR assay. It counts as cell-based, CHO-K1. The conditions noted are these: for inhibition: CHO-K1.
Test [2] concerns the target T1, Transient receptor potential cation channel subfamily V member 1. Kind of test: Antagonist activity at human TRPV1 expressed in CHOK1 cells assessed as inhibition of capsaicin-induced activity by FLIPR assay. It counts as cell-based, CHO-K1.
Test [3] deals with Rattus norvegicus. Kind of test: Analgesic activity in CCI-induced Sprague-Dawley rat neuropathic pain model assessed as reduction in paw withdrawal at 10 mg/kg, po measured 45 mins post compound administration relative to control. It counts as functional. An outline of the steps:
(§1)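 Chronic constriction injury (Bennett model) of neuropathic pain in rats, read out as cold allodynia. Compound given orally and compared with vehicle. Effect expressed as % maximal possible effect (MPE), with n = 10 per group, mean ± SEM, and p < 0.05 versus vehicle. ED50 taken from the dose–response.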

Test [4] relates to Rattus norvegicus. Put plainly: Analgesic activity in CCI-induced Sprague-Dawley rat neuropathic pain model assessed as reduction in paw withdrawal measured 45 mins after po administration. It counts as functional. An outline of the steps: as §1
For test [5], the system named is Mus musculus. Put plainly: Inhibition of capsaicin-induced hypothermia in NMRI mouse at 0.3 mg/kg, po administered 15 mins prior challenge measured at 30 mins post-challenge. It counts as functional, organism-based. On the set-up: dose 0.3 mg/kg.
Test [6] concerns the target T1, Transient receptor potential cation channel subfamily V member 1. Kind of test: Antagonist activity at human TRPV1 expressed in CHOK1 cells assessed as inhibition of N-arachidonoyl dopamine-induced activity after 5 mins by FLIPR assay.
Test [7] has the same target. Put plainly: Antagonist activity at human TRPV1 expressed in CHOK1 cells assessed as inhibition of 45 degC heat-induced activity after 5 mins by FLIPR assay. It counts as cell-based, CHO-K1.

Calls of active or inactive are those of the source. The calls are words filed in the database; no cut-off is given here. Bounds are passed on as bounds.

T1 sequence (Q8NER1 whole entry): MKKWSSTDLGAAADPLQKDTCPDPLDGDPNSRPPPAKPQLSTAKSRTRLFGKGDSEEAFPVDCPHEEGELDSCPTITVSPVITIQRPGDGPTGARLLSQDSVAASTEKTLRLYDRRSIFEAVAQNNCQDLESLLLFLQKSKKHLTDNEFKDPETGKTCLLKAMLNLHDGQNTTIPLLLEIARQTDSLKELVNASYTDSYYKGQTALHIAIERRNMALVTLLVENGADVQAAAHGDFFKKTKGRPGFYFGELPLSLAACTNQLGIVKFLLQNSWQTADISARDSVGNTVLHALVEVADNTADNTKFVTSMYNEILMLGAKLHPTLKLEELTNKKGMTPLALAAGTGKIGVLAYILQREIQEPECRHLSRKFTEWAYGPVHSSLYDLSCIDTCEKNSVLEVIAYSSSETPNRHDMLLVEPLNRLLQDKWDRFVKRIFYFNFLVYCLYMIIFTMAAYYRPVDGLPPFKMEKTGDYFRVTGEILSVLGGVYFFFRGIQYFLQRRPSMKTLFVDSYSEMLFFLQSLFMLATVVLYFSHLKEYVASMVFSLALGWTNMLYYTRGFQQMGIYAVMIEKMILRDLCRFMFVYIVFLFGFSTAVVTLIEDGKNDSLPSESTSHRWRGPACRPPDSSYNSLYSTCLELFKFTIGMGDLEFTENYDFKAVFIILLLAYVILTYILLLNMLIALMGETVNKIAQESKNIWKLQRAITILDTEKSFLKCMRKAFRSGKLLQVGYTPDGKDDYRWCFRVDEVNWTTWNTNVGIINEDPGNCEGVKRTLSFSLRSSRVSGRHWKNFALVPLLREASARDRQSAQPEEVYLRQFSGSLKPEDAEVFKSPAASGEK

As for `COC(=O)CCSc1nc(C(F)(F)F)ccc1CNC(=O)C(C)c1ccc(NS(C)(=O)=O)c(F)c1` (centres undefined), the IC50 in test [1] turned out to be 1100 nM. Further, the Ki in test [2] (read-out: Ki) came to 48.2 nM.
The like results for `CC(C(=O)NCc1ccc(C(F)(F)F)nc1SCCc1ccccc1)c1ccc(NS(C)(=O)=O)c(F)c1` (centres undefined) were, in that order, 111 nM and 1.9 nM.
As for `CC(C(=O)NCc1ccc(C(F)(F)F)nc1SCCCO)c1ccc(NS(C)(=O)=O)c(F)c1` (centres undefined), in test [2] (cho-k1), the Ki entry is “Not Active”.
As for `CC(C(=O)NCc1ccc(C(F)(F)F)nc1S(=O)(=O)C1CCCCC1)c1ccc(NS(C)(=O)=O)c(F)c1` (centres undefined), in test [1], the inhibition result was “inactive”. The inhibition constant (Ki) entry in test [2] (cho-k1) is “Not Active”.
In the case of `CC(C(=O)NCc1ccc(C(F)(F)F)nc1SCCC(=O)O)c1ccc(NS(C)(=O)=O)c(F)c1` (centres undefined), in test [1], the inhibition entry was “inactive”. The Ki result in test [2] (cho-k1) is listed as “Not Active”.
On to `CC1CCC(Sc2nc(C(F)(F)F)ccc2CNC(=O)C(C)c2ccc(NS(C)(=O)=O)c(F)c2)CC1` (centres undefined), for which, in test [1], the half-maximal inhibitory concentration (IC50) turned out to be 180 nM. The Ki in test [2] (read-out: Ki) is 0.5 nM.
As for `C[C@H](C(=O)NCc1ccc(C(F)(F)F)nc1SC1CCCCC1)c1ccc(NS(C)(=O)=O)c(F)c1`, in test [3], the “%max” value was determined as 75%. Besides, the Activity entry in test [4] was “Dose-dependent effect”. The ED50 in test [4] (0.75 h) amounted to 0.19 mg/kg. For the same compound, the inhibition result in test [5] is “Active”. The figures for the IC50 in test [1] and in test [7] were above 1000 nM and 22.3 nM, respectively. Also, the results for the Ki in test [2] (read-out: Ki) and in test [6] were 0.4 nM and 0.05 nM, respectively.
Consider `C[C@H](C(=O)NCc1ccc(C(C)(C)C)cc1)c1ccc(NS(C)(=O)=O)c(F)c1`, for which the 50% inhibitory concentration (IC50) in test [1] was 1280 nM. Also, the Ki in test [2] (read-out: Ki) came to 28 nM.
On the same counts, the results for `CC(C(=O)NCc1ccc(C(F)(F)F)nc1SC1CCC(C(C)(C)C)CC1)c1ccc(NS(C)(=O)=O)c(F)c1` (centres undefined) are 89.6 nM and 2.6 nM.
On the same counts, the results for `CC(C(=O)NCc1ccc(C(F)(F)F)nc1SCC1CCCCC1)c1ccc(NS(C)(=O)=O)c(F)c1` (centres undefined) are 254 nM and 2.3 nM.
On the same counts, the results for `CC(C)CCSc1nc(C(F)(F)F)ccc1CNC(=O)C(C)c1ccc(NS(C)(=O)=O)c(F)c1` (centres undefined) are 82 nM and 0.7 nM.
In the case of `COc1ccc(CSc2nc(C(F)(F)F)ccc2CNC(=O)C(C)c2ccc(NS(C)(=O)=O)c(F)c2)cc1` (centres undefined), the IC50 in test [1] turned out to be 279 nM. Further, the Ki in test [2] (read-out: Ki) turned out to be 2.3 nM.
On the same counts, the results for `CCCCCSc1nc(C(F)(F)F)ccc1CNC(=O)C(C)c1ccc(NS(C)(=O)=O)c(F)c1` (centres undefined) are 95.6 nM and 2.5 nM.
On to `C[C@@H](C(=O)NCc1ccc(C(F)(F)F)nc1SC1CCCCC1)c1ccc(NS(C)(=O)=O)c(F)c1`, for which, in test [1], the inhibition result was “inactive”. Also, the inhibitory constant (Ki) in test [2] (read-out: Ki) turned out to be 43.5 nM.
On the same counts, the results for `CC(C(=O)NCc1ccc(C(F)(F)F)nc1SCc1ccco1)c1ccc(NS(C)(=O)=O)c(F)c1` (centres undefined) are “inactive” and 14.6 nM.
On the same counts, the results for `CC(C(=O)NCc1ccc(C(F)(F)F)nc1SC1CCCCC1C)c1ccc(NS(C)(=O)=O)c(F)c1` (centres undefined) are “inactive” and 1.9 nM.
The like results for `CC(C(=O)NCc1ccc(C(F)(F)F)nc1SCC(F)(F)F)c1ccc(NS(C)(=O)=O)c(F)c1` (centres undefined) were, in that order, “inactive” and 4.3 nM.
Turning to `CC(C(=O)NCc1ccc(C(F)(F)F)nc1SCc1cccc(C(F)(F)F)c1)c1ccc(NS(C)(=O)=O)c(F)c1` (centres undefined), the IC50 in test [1] is 71 nM. Also, in test [2] (read-out: Ki), the Ki was determined as 3.9 nM.
Consider `CC(C(=O)NCc1ccc(C(F)(F)F)nc1SC1CCCC1)c1ccc(NS(C)(=O)=O)c(F)c1` (centres undefined), for which the inhibition result in test [1] is “inactive”. Also, in test [2] (read-out: Ki), the Ki was 1.2 nM.
Take `Cc1ccc(CSc2nc(C(F)(F)F)ccc2CNC(=O)C(C)c2ccc(NS(C)(=O)=O)c(F)c2)cc1` (centres undefined): in test [1], the IC50 was 764 nM. In addition, the inhibition constant (Ki) in test [2] (read-out: Ki) is 3.2 nM.
Consider `CCC1CCC(Sc2nc(C(F)(F)F)ccc2CNC(=O)C(C)c2ccc(NS(C)(=O)=O)c(F)c2)CC1` (centres undefined), for which the inhibition entry in test [1] was “inactive”. Also, the Ki in test [2] (read-out: Ki) stood at 1 nM.
Consider `CC(C(=O)NCc1ccc(C(F)(F)F)nc1SC1CCCCC1)c1ccc(NS(C)(=O)=O)c(F)c1` (centres undefined), for which, in test [1], the inhibition result is “inactive”.
In the case of `CC(C(=O)NCc1ccc(C(F)(F)F)nc1SCc1cccs1)c1ccc(NS(C)(=O)=O)c(F)c1` (centres undefined), the inhibition result in test [1] is “inactive”. Further, in test [2] (read-out: Ki), the Ki was 15 nM.
In the case of `CC(C(=O)NCc1ccc(C(F)(F)F)nc1SCCCN1CCCC1)c1ccc(NS(C)(=O)=O)c(F)c1` (centres undefined), the IC50 in test [1] was found to be 312 nM. In addition, the inhibition constant (Ki) in test [2] (read-out: Ki) stood at 3.3 nM.
With `CC(C(=O)NCc1ccc(C(F)(F)F)nc1[S+]([O-])C1CCCCC1)c1ccc(NS(C)(=O)=O)c(F)c1` (centres undefined), the inhibition result in test [1] was “inactive”. In test [2] (cho-k1), the Ki result was “Not Active”.
On to `CC(C(=O)NCc1ccc(C(F)(F)F)nc1SCCOc1ccccc1)c1ccc(NS(C)(=O)=O)c(F)c1` (centres undefined), for which the half-maximal inhibitory concentration (IC50) in test [1] stood at 118 nM. Moreover, in test [2] (read-out: Ki), the Ki amounted to 2.3 nM.
On the same counts, the results for `CC(C(=O)NCc1ccc(C(F)(F)F)nc1SCCCN(C)C)c1ccc(NS(C)(=O)=O)c(F)c1` (centres undefined) are 1500 nM and 27.4 nM.
On the same counts, the results for `CC(C(=O)NCc1ccc(C(F)(F)F)nc1SCc1ccc(Cl)cc1)c1ccc(NS(C)(=O)=O)c(F)c1` (centres undefined) are 674 nM and 8.7 nM.
Take `CC(C(=O)NCc1ccc(C(F)(F)F)nc1SCc1ccccc1Cl)c1ccc(NS(C)(=O)=O)c(F)c1` (centres undefined): in test [1], the half-maximal inhibitory concentration (IC50) was determined as 620 nM. In test [2] (read-out: Ki), the Ki is 4.9 nM.
For `CC(C(=O)NCc1ccc(C(F)(F)F)nc1SCCC(=O)N1CCCC1)c1ccc(NS(C)(=O)=O)c(F)c1` (centres undefined), the inhibition result in test [1] was “inactive”. Besides, the inhibition constant Ki in test [2] (read-out: Ki) came to 85 nM.
As to `CC(C(=O)NCc1ccc(C(F)(F)F)nc1SCCCBr)c1ccc(NS(C)(=O)=O)c(F)c1` (centres undefined), the IC50 in test [1] is 68 nM. Moreover, the Ki in test [2] (read-out: Ki) came to 7 nM.
On the same counts, the results for `CCCCCCSc1nc(C(F)(F)F)ccc1CNC(=O)C(C)c1ccc(NS(C)(=O)=O)c(F)c1` (centres undefined) are 719 nM and 5.6 nM.
Turning to `CC(C(=O)NCc1ccc(C(F)(F)F)nc1SCCCN1CCOCC1)c1ccc(NS(C)(=O)=O)c(F)c1` (centres undefined), in test [1], the inhibition entry was “inactive”. In test [2] (cho-k1), the Ki result is “Not Active”.
As for `CC(C(=O)NCc1ccc(C(F)(F)F)nc1SCCCN1CCCCC1)c1ccc(NS(C)(=O)=O)c(F)c1` (centres undefined), the half-inhibitory concentration (IC50) in test [1] came to 250 nM. In addition, the Ki in test [2] (read-out: Ki) is 3 nM.
On the same counts, the results for `CC1CCN(CCCSc2nc(C(F)(F)F)ccc2CNC(=O)C(C)c2ccc(NS(C)(=O)=O)c(F)c2)CC1` (centres undefined) are 217 nM and 2.9 nM.
